# Screening data deposited in PubChem by The Scripps Research Institute Molecular Screening Center.
# A selection: hits, their analogues and other compounds. The true share with any hit is near 1.9%.
# LEDGF integ inh: blocks HIV-1 LEDGF/p75-dependent DNA integration; TR-FRET IN-LEDGF/p75 DNA integration, Eu/Cy5; inhibition, % at 3.7 µM; 0.64% of 370,000 active; AID 743269;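 active = inhibition above the screen-wide mean plus 3 SD, cut at about 13% in these data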;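 also: signal is the Cy5 over europium emission ratio at 671 and 618 nm; 0% = plate median of compound wells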
# MBD2 inh: MBD2-methylated oligo binding inhibition. Q9UBB5. 0.31% of 370,000 active. TR-FRET, MBD2 binding to methylated oligonucleotide. inhibition, % at 4.4 µM; in the data active = inhibition above about 13%
# TDP2 inh: blocks human TDP2 phosphodiesterase activity. O95551. 0.34% of 370,000 active. AID 720702. recombinant TDP2, T5PNP hydrolysis, p-nitrophenol absorbance 415 nm. inhibition, % at 12.8 µM;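 active = inhibition above the mean of all tested compounds plus 3 SD, set per campaign, cut at about 25% in these data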;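 also: 0% = DMSO with enzyme and 100% = buffer with substrate but no TDP2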
#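 Read-out basis: percent inhibition. System: recombinant human TDP2. Buffer or medium: Mg2+-containing Tris-HCl buffer, pH 7.5. Repeats: single replicate. Timing: reaction 2 h, 37 °C. Benchmarks: high control without enzyme, low control DMSO plus TDP2. Probe or stimulus: 5 mM T5PNP. Doses: 12.8 µM only. Measured by: epi absorbance of p-nitrophenol freed from T5PNP by hydrolysis.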
# Rin1 Abl inh: inhibitors of human Rin1-Abl protein interaction; inhibition, % at 7.35 µM; TR-FRET Rin1/Abl binding, biochemical; P00519+Q13671; 0.4% of 360,000 active; in the data active = inhibition above about 5%, passing the limit was not always enough
# UHRF1 binding: human UHRF1 methylated DNA binding inhibitors. UHRF1 binding to methylated oligo, TR-FRET. inhibition, % at 4.4 µM. Q96T88. 0.75% of 370,000 active; in the data active = inhibition above about 21%;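 also: UHRF1 SRA domain binding a hemimethylated CpG hairpin DNA probe; 0% = median of test compound wells and 100% = reference inhibitor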
# IN multimer up: activates HIV-1 integrase multimerization in LEDGF counter-screen | shares compounds with LEDGF integ inh | TR-FRET HIV-1 integrase multimerization, biochemical | activation, % at 7.7 µM | 17% of 2,000 active; in the data active = activation above about 8.9%
# TRFRET interf: TR-FRET optical interference, LEDGF/p75 integration counter-screen; inhibition, % at 7.7 µM; TR-FRET optical interference counterscreen, HIV-1 IN multimerization; AID 1053135; 2,000 tested, under 10 active; shares compounds with LEDGF integ inh;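 active = inhibition above the mean over all tested compounds plus 3 SD, which no compound reached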;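 also: 0% = integrase with antibodies and DMSO and 100% = antibodies without integrase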
# LEDGF integ conf: LEDGF/p75-dependent HIV-1 integration inhibition, confirmation | shares compounds with LEDGF integ inh | TR-FRET LEDGF/p75-dependent HIV-1 integration, biochemical | inhibition, % at 3.7 µM | 36% of 2,000 active | AID 1053136; in the data active = inhibition above about 14%
# * hit, by the source's call; . = not tested or not shown.
SMILES,LEDGF integ inh,MBD2 inh,TDP2 inh,Rin1 Abl inh,UHRF1 binding,IN multimer up,TRFRET interf,LEDGF integ conf
Cn1c(=O)c2c(nc(N/N=C/c3c(O)n(C4CCCCC4)c(=S)[nH]c3=O)n2C)n(C)c1=O,-3,-1,-11,-2,1,.,.,.
CCN(CC)c1ccc(N=Cc2c(O)n(Cc3ccco3)c(=O)[nH]c2=O)cc1,57*,2,19,2,6,3,-17,2
Cc1cccc(N2C(=O)/C(=C/c3ccc(CN(CCC#N)S(C)(=O)=O)o3)C(=O)NC2=S)c1,25*,-1,-8,-4,7,1,-4,36*
COC(=O)C1CC(OC(C)=O)C(=O)[C@H]2C1(C)CC[C@H]1C(=O)OC(c3ccoc3)CC12C (some centres not stated),-2,-1,-6,.,0,.,.,.
Cc1cc(/C=C2\C(=O)NC(=O)N(Cc3ccco3)C2=O)c(C)n1-c1ccc(C(=O)O)cc1,48*,7,13,1,52*,3,-11,10
Clc1cc(Cl)cc(CN2Cc3ccccc3-n3nncc3C2)c1,2,-1,-6,.,0,.,.,.
Cc1ccc(-n2c(C)cc(/C=C3/C(=O)NC(=O)N(C)C3=O)c2C)cc1,3,-2,7,0,-1,.,.,.
COc1ccc(-n2c(O)c(C(C)=NCCN3CCNCC3)c(=O)[nH]c2=O)cc1,17*,3,-3,-3,6,0,2,3
CCN(CC)C(=O)c1ccc(NC(=O)c2ccc(-n3cncn3)c([N+](=O)[O-])c2)cc1,3,-3,19,-4,-2,.,.,.
CN1C(=O)C(=Cc2cn(CC#N)c3ccccc23)C(=O)N(C)C1=O,16*,-1,-2,4,2,0,-1,-5
COc1ccc(CCNCc2ccccc2)cc1,4,2,4,1,1,.,.,.
CSCCC(c1nnnn1Cc1ccccc1)N1CCC(n2c(=O)[nH]c3ccccc32)CC1 (configuration not stated),1,-1,6,5,-1,.,.,.
C=CCCC1(CC)C(=O)NC(=S)NC1=O,3,-2,-7,1,-1,.,.,.
CS(=O)(=O)CCN1CC2CCCC(C2)C1,0,3,5,0,14,.,.,.
Cc1ccc(N2C(=O)NC(=O)/C(=C\c3cc(C)n(-c4cc(C(=O)O)cc(C(=O)O)c4)c3C)C2=O)cc1,36*,-1,-8,2,26*,2,-8,11
CCCCn1c(O)c(C(C)=NCC2CCCO2)c(=O)[nH]c1=O (configuration not stated),0,-2,-4,-2,0,.,.,.
CCN(CC)c1ccc(N=Cc2c(O)n(-c3cc(OC)ccc3OC)c(=O)[nH]c2=O)cc1,16*,0,8,3,-3,3,-12,3
CCn1c(C)cc(/C=C2\C(=O)NC(=O)N(c3ccccc3C)C2=O)c1C,0,1,5,3,-2,.,.,.
Cc1ccc(N2C(=O)NC(=O)/C(=C\c3cc(C)n(-c4ccc(C(=O)O)cc4)c3C)C2=O)cc1,2,0,6,0,-2,.,.,.
CCc1ccc(N2C(=O)NC(=O)/C(=C\c3cc(C)n(-c4cc(C(=O)O)cc(C(=O)O)c4)c3C)C2=O)cc1,29*,-2,1,2,14,6,-20,21*
Cc1ccc(/C=C2\C(=O)NC(=O)N(Cc3ccccc3Cl)C2=O)o1,3,2,-8,5,-3,.,.,.
CCOC(=O)Cn1cc(C=C2C(=O)N(C)C(=O)N(C)C2=O)c2ccccc21,3,-2,-12,0,-2,.,.,.
COC(=O)C1=C(c2ccc(C(C)=O)cc2)C[C@@H]2CC[C@H]1N2C(=O)NCc1ccc(F)cc1,1,3,7,-1,0,.,.,.
O=C(Cc1ccccc1)OCCN1CCCCC1,0,2,6,2,-1,.,.,.
CCCNC(=O)N1[C@H]2CC[C@@H]1C(C(=O)OC)=C(c1ccc(S(C)(=O)=O)cc1)C2,1,1,-5,2,-1,.,.,.
SMILES,LEDGF integ inh,MBD2 inh,TDP2 inh,Rin1 Abl inh,UHRF1 binding,IN multimer up,TRFRET interf,LEDGF integ conf
CCN(CC)C(=O)Cn1cc(/C=C2\C(=O)NC(=O)N(c3ccccc3F)C2=O)c2ccccc21,18*,2,-2,-2,0,2,-6,5
Cc1ccc(OCCn2cccc2/C=C2/C(=O)NC(=O)N(Cc3ccco3)C2=O)cc1,58*,12,20,-4,64*,-2,11,37*
Cn1cc(C(=O)OCC(=O)N2CCCCC2)c2ccccc21,-6,-3,1,0,2,.,.,.
N#Cc1c(/N=C/c2c(O)n(Cc3ccco3)c(=O)[nH]c2=O)sc2c1CCCC2,34*,5,11,3,46*,2,-11,10
O=C(OCc1ccccc1)N1CCC2CC1c1cc(N3Cc4ccccc4-n4nncc4C3)ccc12 (configuration not stated),26*,4,8,1,6,2,-6,12
O=c1cccc2n1CC1CC2CN(C(c2cccc(F)c2)c2sc3ncnn3c2O)C1 (configuration not stated),17*,-5,-3,1,-2,0,2,1
COc1ccc(CC2=NCCc3cc(OC)c(OC)cc32)cc1OC,27*,6,31*,2,21*,1,-6,2
CCOC(=O)C1CCN(/C=C2/C(=O)NC(=O)N(Cc3ccco3)C2=O)CC1,14*,-1,1,-4,10,4,-13,3
CN1C(=O)C(C2CCCCC2)C(=O)N(C)C1=O,55*,1,-3,3,0,1,-4,-1
CCCOC(=O)c1ccc(-[n+]2c(-c3ccccc3)cc(-c3ccccc3)cc2-c2ccccc2)cc1,-3,-1,-8,0,-1,.,.,.
CN1CCC2(CC1)c1ccccc1-c1ccccc12,1,4,-2,3,-2,.,.,.
COc1ccc(Cc2nccc3cc(OC)c(OC)cc23)cc1OC,33*,4,24,1,19,2,-6,6
Cc1cc(/C=C2\C(=O)NC(=O)N(Cc3ccco3)C2=O)c(C)n1-c1ccc(O)cc1,53*,12,0,5,36*,4,-13,21*
COc1ccc(CCNCc2ccncc2)cc1,14*,-4,6,-1,-1,-3,9,2
Cn1cc(C(=O)OCC(=O)Nc2ccccc2)c2ccccc21,4,2,4,6,1,.,.,.
